Measured values pooled from the literature.
Compare with care: the assays were run in different laboratories.
Read-out: cell growth or viability

Structure (SMILES) | cell line | technique | concentration | time | endpoint | value
N[C@@H](CC(=O)N1CCN(C(c2ccc(F)cc2)c2ccc(F)cc2)CC1)C(=O)N1Cc2ccccc2C1 | HEK-293T | ATP luminescence | 60 µM |  | viability | 41%
O=C(NCCc1c[nH]c2ccc(F)cc12)c1cc2[nH]ccc2cc1Cl | HEK-293T |  | 100 µM | 24 h | viability | < 50%
COc1cc2c(cc1O)[C@@H](Cc1ccc(O)cc1)[N+](C)(C)CC2 | Huh-7 | MTT |  |  | CC50 | > 318 µM
CC[C@@H](C)[C@H](N)C(=O)N1Cc2ccccc2C1 | HEK-293T | ATP luminescence | 60 µM |  | viability | 73%
CCOP(=O)(OCC)[C@@H]1C[C@@H](n2cc(Cn3cc(C)c(=O)[nH]c3=O)nn2)ON1C (racemic) | human T-lymphocyte |  |  | 72 h | CC50 | > 250 µM
COc1ccc(CCN2CCC(Nc3nc4ccccc4n3Cc3ccc(F)cc3)CC2)cc1 | HepG2 | resazurin | 100 µM | 24 h | viability | 2%
CCOP(=O)(OCC)[C@@H]1C[C@H](n2cc(Cn3ccc(=O)[nH]c3=O)nn2)ON1C (racemic) | human T-lymphocyte |  |  | 72 h | CC50 | > 250 µM
CCCCCCn1c(-c2cccc(Cl)c2)n[nH]c1=S | HepG2 | resazurin | 10 µM | 24 h | viability | 103%
NC1CCC(CC2CCC(NC(=O)c3cc4[nH]ccc4cc3Cl)CC2)CC1 (stereo not shown) | HEK-293T |  | 100 µM | 24 h | viability | < 50%
CCOP(=O)(OCC)[C@@H]1C[C@@H](n2cc(-c3ccc(F)cc3F)nn2)ON1C (racemic) | human T-lymphocyte |  |  | 72 h | CC50 | ≥ 250 µM
